KCNQ1 act: potentiates or activates the human KCNQ1 potassium channel; 310,000 tested, 0.35% active; P51787; B-score at 10 µM; CHO-K1 KCNQ1, thallium flux FluxOR fluorescence; stronger effect = higher value; AID 2648;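 active means fluorescence ratio B-score, a plate-corrected score, at least three library SD, with initial intensity B-score within 5 SD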
Target sequence (P51787 whole entry, looked up): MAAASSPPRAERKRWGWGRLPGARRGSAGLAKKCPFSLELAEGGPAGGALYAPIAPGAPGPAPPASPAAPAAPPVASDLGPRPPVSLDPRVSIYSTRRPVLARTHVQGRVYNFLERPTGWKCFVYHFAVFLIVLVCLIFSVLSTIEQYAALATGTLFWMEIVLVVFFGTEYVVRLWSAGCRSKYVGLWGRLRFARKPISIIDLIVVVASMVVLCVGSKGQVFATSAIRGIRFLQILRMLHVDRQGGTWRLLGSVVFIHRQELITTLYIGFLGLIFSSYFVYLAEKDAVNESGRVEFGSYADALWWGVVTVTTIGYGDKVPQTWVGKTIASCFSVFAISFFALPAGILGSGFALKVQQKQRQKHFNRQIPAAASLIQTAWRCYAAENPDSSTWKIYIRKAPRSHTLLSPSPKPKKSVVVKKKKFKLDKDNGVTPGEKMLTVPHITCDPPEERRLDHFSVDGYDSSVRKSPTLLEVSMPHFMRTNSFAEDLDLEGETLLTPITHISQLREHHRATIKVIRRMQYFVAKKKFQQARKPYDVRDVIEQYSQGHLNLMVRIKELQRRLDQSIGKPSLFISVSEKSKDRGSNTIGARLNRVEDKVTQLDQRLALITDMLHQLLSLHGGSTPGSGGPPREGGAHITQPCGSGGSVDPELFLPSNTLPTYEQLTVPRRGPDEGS
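Medium – assay buffer, equal DMSO in all wells · Material – CHO-K1 cell line with stable KCNQ1 potassium channel expression · Signal – kinetic FluxOR thallium fluorescence, 10-s 1-Hz baseline, 110-s post-stimulus read · Compound – single concentration per compound, DMSO matched to controls · Schedule – 37 °C overnight plating, 90-min dark dye load, 20-min compound pretreatment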
hERG protect: hERG (human) protection from proarrhythmic block. Q12809. CHO-hERG, FluxOR thallium flux, dofetilide IC70 present. activation (rescue from dofetilide block), less the hit threshold, % at 10 µM. 310,000 tested, 0.51% active. AID 1511;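 active means activation above the mean of controls blocked by dofetilide plus 5 SD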;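 further: thallium influx through hERG after potassium depolarization seen as dye fluorescence rise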
Kir21 block: blocks the mouse Kir2.1 inward-rectifier potassium channel; HEK293-Kir2.1, FluxOR thallium flux fluorescence; stronger effect = lower value; B-score at 10 µM; 310,000 tested, 0.85% active; AID 1672;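 active means fluorescence ratio B-score at or below minus 3 SD of library scores, with starting-brightness B-score within 2 SD, cut at about -4.2 in these data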;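 further: channel flux triggered by added potassium and thallium sulfate stimulus; B-score of peak minus minimum fluorescence over baseline after thallium stimulus; more negative B-score means stronger Kir2.1 block with less thallium influx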
KCNK3 inh: human KCNK3 channel inhibition, primary screen; O14649; CHO-KCNK3 thallium flux, FluxOR fluorescence; stronger effect = lower value; B-score at 10 µM; 340,000 tested, 0.84% active; AID 602410;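 active means B-score under library mean minus 4 SD, starting fluorescence ratio at most library mean plus 5 SD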;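 further: more negative B-score means stronger inhibition of thallium flux through KCNK3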
KCNQ1 inh: human KCNQ1 channel inhibition; P51787; CHO-K1 KCNQ1, FluxOR thallium flux fluorescence; stronger effect = higher value; B-score at 10 µM; 310,000 tested, 1.3% active;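 active means compounds whose thallium flux B-score, printed positive for inhibition, exceeds three library SD while starting fluorescence stays within three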;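 further: channel opened by potassium depolarization with thallium stimulus after 20 min compound exposure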
KCNK9 inh: human KCNK9 channel inhibition. 310,000 tested, 1.2% active. B-score at 10 µM. HEK293 KCNK9, FluxOR thallium flux fluorescence; stronger effect = lower value. AID 488922. Q9NPC2;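 active means ratio B-score over 3 SD below the library mean, with starting fluorescence within 5 SD of its mean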;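 further: negative B-score means less thallium flux so channel inhibition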
KCNK9 block conf: human KCNK9 inhibitor confirmation; HEK293 KCNK9 cells, FluxOR thallium flux fluorescence; inhibition, % at 10 µM; 4,900 tested, 43% active; shares compounds with KCNK9 inh; AID 492992;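 active means thallium signal inhibited by more than 5 SD of the compound-free buffer control wells, on both duplicate plates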
Kir2-1 spec: mouse Kir2.1 off-target activity of KCNK9 modulators; 4,900 tested, 4% active; inhibition, % at 10 µM; Kir2.1 cells, FluxOR thallium flux fluorescence; shares compounds with KCNK9 inh;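 active means thallium signal drop more than 5 SD beyond the mean of the no-compound control wells, seen in both duplicate plates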;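 further: signal is fluorescence rise after thallium addition divided by baseline fluorescence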
KCNK9 uninduced: non-induced cell nonspecific activity of KCNK9 modulators; shares compounds with KCNK9 inh; non-induced KCNK9-HEK293, FluxOR thallium flux; inhibition, % at 10 µM; 4,900 tested, 40% active;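 active means thallium signal drop beyond 5 SD of the untreated control mean, on both duplicate plates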
Each line names hits and unclear results; the compound was inactive in the other large screens (follow-up assays come after a bar, where shown). Compounds with a hit are over-represented: about 3.7% of the library has one in this group of screens.

Cc1cc2nc(-c3ccc4c(c3)CCC4)ccn2n1	none | KCNK9 block conf inactive | Kir2-1 spec inactive | KCNK9 uninduced inactive
CCN(CC)C(=O)c1oc2ccc(S(=O)(=O)N3CC(C)CC(C)C3)cc2c1C (stereo not given)	none | KCNK9 block conf inactive | Kir2-1 spec inactive | KCNK9 uninduced inactive
COc1ccc2c(c1)-c1c(ssc1=S)C(C)(C)N2C(=O)CSC1=NCCS1	KCNK9 inh -11.7 | KCNK9 block conf 46.5% | Kir2-1 spec inactive | KCNK9 uninduced 38.0%
Cc1ccc(NS(=O)(=O)c2ccc(-c3csc(C)n3)s2)c(C)c1	none
Cc1cc(C(=O)OC(C)C(=O)N2CCc3ccccc32)ccc1[N+](=O)[O-] (stereo not given)	none | KCNK9 block conf inactive | Kir2-1 spec inactive | KCNK9 uninduced inactive
O=C(c1ccc2nc(N3CCOCC3)sc2c1)N1CCC(Cc2ccccc2)CC1	none | KCNK9 block conf inactive | Kir2-1 spec inactive | KCNK9 uninduced inactive
O=c1c(C/C=C/c2ccccc2)c(O)ccn1Cc1ccc(Cl)cc1Cl	KCNQ1 inh 9 | KCNK9 block conf inactive | Kir2-1 spec inactive | KCNK9 uninduced inactive
CC(C)Cn1c(=O)c2c(nc3n2CCCN3CCc2ccccc2)n(C)c1=O	KCNK9 inh -8.6 | KCNK9 block conf 46% | Kir2-1 spec inactive | KCNK9 uninduced inactive
Cc1ccc(CNC(=O)N2CCN(c3ccc(C)cc3)CC2)cc1	none
CC(C)CC(=O)Nc1cccc(C(C)O)c1 (stereo not given)	none (no result: KCNK3 inh)
CC(=O)Nc1cccc(NC(=O)c2cccc(OCc3ccccc3)c2)c1	none
COc1ccc(C(=O)NCc2ccc(N3CCN(C(=O)OC(C)(C)C)CC3)cc2)cc1	none | KCNK9 block conf inactive | Kir2-1 spec inactive | KCNK9 uninduced inactive
O=[N+]([O-])c1ccc(C2CCCC/C2=N/OCc2ccc(F)cc2)c([N+](=O)[O-])c1 (stereo not given)	KCNK9 inh -8.2 | KCNK9 block conf 76% | Kir2-1 spec inactive | KCNK9 uninduced 32%
O=C1/C(=C\c2ccc(Br)o2)SC(=Nc2ccccc2)N1c1ccccc1	KCNK9 inh -8.4 | KCNK9 block conf inactive | Kir2-1 spec inactive | KCNK9 uninduced 37%
Cc1cc(NC(=O)CN(C)CCOc2ccccc2)ccc1Br	none
Cc1cc(C)c2c(c1)-c1c(ssc1=S)C(C)(C)N2C(=O)CSc1nncn1C	none
COc1ccc(/C(C)=N/NC(=O)c2ccccc2OCc2ccccc2)c(OC)c1	none
CCOc1ccccc1N/C=C/C(=O)C(C)(C)C	none | KCNK9 block conf inactive | Kir2-1 spec inactive | KCNK9 uninduced inactive
O=C(Cc1ccccc1)Nc1ccc(NC(=O)c2cccs2)cc1Cl	none
CCc1nc(N2CCC(C)CC2)c2oc3ccccc3c2n1	KCNK9 inh -14 | KCNK9 block conf 46% | Kir2-1 spec inactive | KCNK9 uninduced 36%
O=C(OCN1C(=O)c2ccccc2C1=O)c1cccc(S(=O)(=O)N2CCOCC2)c1	none
COc1ccc(C2c3[nH]c4ccccc4c3CCN2C(=O)Cc2nonc2C)c(F)c1 (stereo not given)	none
Cn1c(N)c(C(=O)CSc2nnc(C3CC3)n2Cc2ccccc2)c(=O)n(C)c1=O	none (no result: KCNQ1 act, hERG protect, Kir21 block, KCNQ1 inh, KCNK9 inh)
O=C(NCC(c1ccco1)N1CCCCC1)c1ccc(COc2ccc(Cl)cc2)cc1 (stereo not given)	none (no result: KCNQ1 act, hERG protect, Kir21 block, KCNQ1 inh, KCNK9 inh)
CC1(C)C(/C=C/C=C/C=C/C=C2\N(CCCCS(=O)(=O)O)c3ccc4ccccc4c3C2(C)C)=[N+](CCCCS(=O)(=O)[O-])c2ccc3ccccc3c21	none (no result: KCNQ1 act, hERG protect, Kir21 block, KCNQ1 inh, KCNK9 inh)
COc1cccc(CNCc2ccc(OC)cc2OC)c1	none
Cc1ccc(C(=O)COC(=O)c2ccccc2NC(=O)c2ccccc2)cc1[N+](=O)[O-]	KCNK9 inh -9 | KCNK9 block conf 49% | Kir2-1 spec inactive | KCNK9 uninduced 36%
CON/C=C(\C=Nc1ccc(Cl)cc1)c1ncc(C(F)(F)F)cc1Cl	none
Cc1cc(C(C)(C)C)cc(C)c1CCNC(=O)c1c(C)noc1C	none (no result: KCNQ1 act, hERG protect, Kir21 block, KCNQ1 inh, KCNK9 inh)
CCOC(=O)CCSc1nc2c(c(C(F)(F)F)c1C#N)CCC2	none | KCNK9 block conf inactive | Kir2-1 spec inactive | KCNK9 uninduced inactive
O=C(NCC[C@@H]1C[C@@H]2C=C[C@H]1C2)c1cc(COc2ccc(F)cc2F)on1	KCNK9 inh -21 | KCNK9 block conf 40% | Kir2-1 spec inactive | KCNK9 uninduced 38%
Cc1ccc(SCCN2CCN(CCc3ccccc3)CCC2=O)cc1	none | KCNK9 block conf inactive | Kir2-1 spec inactive | KCNK9 uninduced inactive
Cc1c(C(=O)CN2CCN(c3ccccc3)CC2)c2ccccc2n1C	none | KCNK9 block conf inactive | Kir2-1 spec inactive | KCNK9 uninduced inactive
O=C1c2ccccc2C(=O)N1CC#CCN1CCN(C(c2ccccc2)c2ccccc2)CC1	none | KCNK9 block conf inactive | Kir2-1 spec inactive | KCNK9 uninduced inactive
COc1cc(C2/C(=C(/O)c3ccc(F)cc3)C(=O)C(=O)N2CCCC(=O)O)ccc1O (stereo not given)	none
COc1ccc(C(=NNc2ccccc2C(=O)O)c2ccc(OC)cc2)cc1	none
COc1ccc(NC(=O)CN(C)C(=O)Cn2c(=O)oc3ccccc32)cc1	none
Cn1cnc(S(=O)(=O)NC2CCN(Cc3ccccc3)CC2)c1	none
O=C(CCNS(=O)(=O)c1cccc(C(F)(F)F)c1)NC1CC1	none (no result: KCNQ1 act, hERG protect, Kir21 block, KCNQ1 inh, KCNK9 inh)
CCCn1c(N)c(C(=O)CSc2nc3ncc(Cl)cc3[nH]2)c(=O)[nH]c1=O	none (no result: KCNQ1 act, hERG protect, Kir21 block, KCNQ1 inh, KCNK9 inh)
Oc1ccc(N=C/C=C/c2cccc(Br)c2)cc1-c1nc2ccccc2s1	none
Cc1ccc(NC(=O)CSc2nnc(CNC(=O)c3cccs3)o2)c(C)c1	none
Cc1ccc(Cl)cc1NS(=O)(=O)Cc1ccccc1	none | KCNK9 block conf inactive | Kir2-1 spec inactive | KCNK9 uninduced inactive
CN(C1CCCCC1)S(=O)(=O)c1cccc(C(=O)OCC(=O)NC2CCCc3ccccc32)c1 (stereo not given)	KCNK9 inh -9.46 | KCNK9 block conf 55.5% | Kir2-1 spec inactive | KCNK9 uninduced inactive
Cc1ccc(CO/N=C\Cc2snc(Sc3ncc(C(F)(F)F)cc3Cl)c2C#N)cc1	none | KCNK9 block conf inactive | Kir2-1 spec inactive | KCNK9 uninduced inactive

Screening data (PubChem)
